Experimental data from ChEMBL document CHEMBL1135693, “Solid-phase synthesis of polyamine toxin analogues: potent and selective antagonists of Ca2+-permeable AMPA receptors” (J Med Chem, 2002).

Legend:
[1] = Ratio of Ki value at -40 mV to that of -80 mV was determined; assay type: functional
Glutamate receptor 1 [2] = molecular target: T1, Glutamate receptor 1 (Homo sapiens, UniProt P42261); test: Inhibition of the (-80 mV) current elicited by 100 uM glutamate by simultaneous co-application in xenopus oocytes injected with GluR1 flop RNA.; assay type: cell-based, Oocyte
T1 sequence (P42261 whole entry): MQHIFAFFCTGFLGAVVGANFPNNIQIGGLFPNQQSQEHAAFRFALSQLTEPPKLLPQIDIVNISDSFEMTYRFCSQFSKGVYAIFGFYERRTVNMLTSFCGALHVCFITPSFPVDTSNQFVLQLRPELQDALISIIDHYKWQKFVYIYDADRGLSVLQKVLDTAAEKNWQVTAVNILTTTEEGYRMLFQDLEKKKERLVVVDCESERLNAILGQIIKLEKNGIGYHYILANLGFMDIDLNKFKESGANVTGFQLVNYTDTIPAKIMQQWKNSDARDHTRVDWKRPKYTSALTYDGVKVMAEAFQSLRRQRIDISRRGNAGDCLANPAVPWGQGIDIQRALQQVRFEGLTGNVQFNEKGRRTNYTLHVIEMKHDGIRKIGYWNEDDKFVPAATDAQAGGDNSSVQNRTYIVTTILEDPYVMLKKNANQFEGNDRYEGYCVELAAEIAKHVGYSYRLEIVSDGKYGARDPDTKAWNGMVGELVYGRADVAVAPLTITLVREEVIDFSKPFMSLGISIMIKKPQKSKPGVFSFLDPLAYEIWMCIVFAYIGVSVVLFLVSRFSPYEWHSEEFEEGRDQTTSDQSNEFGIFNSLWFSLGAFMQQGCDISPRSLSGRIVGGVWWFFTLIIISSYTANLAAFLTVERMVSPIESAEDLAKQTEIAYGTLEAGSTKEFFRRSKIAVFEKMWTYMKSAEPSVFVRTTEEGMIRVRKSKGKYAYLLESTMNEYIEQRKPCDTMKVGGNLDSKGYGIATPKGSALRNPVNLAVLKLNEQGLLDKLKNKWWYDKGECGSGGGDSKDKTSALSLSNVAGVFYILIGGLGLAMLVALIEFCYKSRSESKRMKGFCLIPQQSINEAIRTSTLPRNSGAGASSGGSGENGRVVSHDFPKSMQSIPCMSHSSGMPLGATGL
Method in brief: (§1)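 Two-electrode voltage clamp of stage V–VI Xenopus laevis oocytes (collagenase-isolated), injected with 5-30 ng GluR1 flop cRNA, recorded 3-14 days later in Ringer (pH 7.5; low-Ca2+ Ringer for high-current cells).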

Glutamate receptor 1 [3] = molecular target: T1, Glutamate receptor 1; test: Inhibition of the (-40 mV) current elicited by 100 uM glutamate by simultaneous co-application in xenopus oocytes injected with GluR1 flop RNA.; assay type: cell-based, Oocyte; method in brief: as §1
[4] = Inhibition of the current elicited by 100 uM glutamate by simultaneous co-application of the antagonist in xenopus oocytes injected with a 1:1 mixture of GluR1 flop and GluR2 flop RNA; assay type: functional, cell-based, Xenopus laevis; conditions: oocyte
Method in brief: (§2)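 Xenopus laevis oocytes (stage V–VI) injected with 5-30 ng cRNA, either 1:1 GluR1 flop + GluR2 flop or GluR5(Q) flop. After 3-14 days, two-electrode voltage clamp recordings were made in Ringer pH 7.5 (low-Ca2+ Ringer if currents were high). […] Values are means of two independent measurements in triplicate.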

[5] = Inhibition of the current elicited by 100 uM glutamate by simultaneous co-application of the antagonist in xenopus oocytes injected with a 1:1 mixture of GluR1 flop and GluR2 flop RNA as well as GluR5(Q).; assay type: functional, cell-based, Xenopus laevis; conditions: oocyte; method in brief: as §2

## NCCCNCCCCCCCCNC(=O)C(Cc1ccc(O)cc1)NC(=O)/C=C/c1ccccc1 (configuration not stated)
[1]
  Ratio: 1.5
Glutamate receptor 1 [2]
  Ki: 110 nM
Glutamate receptor 1 [3]
  Ki: 170 nM

## NCCCNCCCCCCCCNC(=O)C(Cc1ccc(O)cc1)NC(=O)c1ccccn1 (configuration not stated)
[1]
  Ratio: 1.3
Glutamate receptor 1 [2]
  Ki: 130 nM
Glutamate receptor 1 [3]
  Ki: 170 nM

## CC(C)(C)C(=O)NC(Cc1ccc(O)cc1)C(=O)NCCCCCCCCNCCCN (configuration not stated)
[1]
  Ratio: 1.6
Glutamate receptor 1 [2]
  Ki: 90 nM
Glutamate receptor 1 [3]
  Ki: 140 nM

## NCCCNCCCCCCCCNC(=O)C(Cc1ccc(O)cc1)NC(=O)C1CCCCC1 (configuration not stated)
[1]
  Ratio: 3.1
Glutamate receptor 1 [2]
  Ki: 78 nM
Glutamate receptor 1 [3]
  Ki: 240 nM

## CC(=O)NC(Cc1ccc(O)cc1)C(=O)NCCCCCCCCNCCCN (configuration not stated)
[1]
  Ratio: 1.4
Glutamate receptor 1 [2]
  Ki: 220 nM
Glutamate receptor 1 [3]
  Ki: 300 nM

## CCCC(=O)NC(Cc1ccc(O)cc1)C(=O)NCCCCNCCCCCCCN (configuration not stated)
[1]
  Ratio: 3.6
Glutamate receptor 1 [2]
  Ki: 38 nM
Glutamate receptor 1 [3]
  Ki: 135 nM
[4]
  Ki: > 10000 nM
[5]
  Ki: 60 nM

## CCCCCC(=O)NC(Cc1ccc(O)cc1)C(=O)NCCCCCCCCNCCCN (configuration not stated)
[1]
  Ratio: 14.7
Glutamate receptor 1 [2]
  Ki: 68 nM
Glutamate receptor 1 [3]
  Ki: 1000 nM

## NCCCNCCCCCCCCNC(=O)C(Cc1ccc(O)cc1)NC(=O)CCc1ccccc1 (configuration not stated)
[1]
  Ratio: 1
Glutamate receptor 1 [2]
  Ki: 250 nM
Glutamate receptor 1 [3]
  Ki: 254 nM

## CCCC(=O)NC(Cc1ccc(O)cc1)C(=O)NCCCCCCCNCCCCN (configuration not stated)
[1]
  Ratio: 18
Glutamate receptor 1 [2]
  Ki: 168 nM
Glutamate receptor 1 [3]
  Ki: 3000 nM
[4]
  Ki: 1600 nM
[5]
  Ki: 290 nM

## CCCC(=O)NC(Cc1ccc(O)cc1)C(=O)NCCCCCCNCCCCCN (configuration not stated)
Glutamate receptor 1 [2]
  Ki: 468 nM
Glutamate receptor 1 [3]
  Ki: > 10000 nM
[4]
  Ki: 6400 nM
[5]
  Ki: 800 nM

## CCCC(=O)NC(Cc1ccc(O)cc1)C(=O)NCCCNCCCCNCCCN (configuration not stated)
Glutamate receptor 1 [2]
  Ki: 22000 nM
Glutamate receptor 1 [3]
  Ki: 170000 nM
[4]
  Ki: > 5000 nM
[5]
  Ki: 15 nM

## NCCCNCCCCCCCCNC(=O)C(Cc1ccc(O)cc1)NC(=O)c1ccncc1 (configuration not stated)
[1]
  Ratio: 5.1
Glutamate receptor 1 [2]
  Ki: 64 nM
Glutamate receptor 1 [3]
  Ki: 330 nM

## CCC(=O)NC(Cc1ccc(O)cc1)C(=O)NCCCCCCCCNCCCN (configuration not stated)
[1]
  Ratio: 2.8
Glutamate receptor 1 [2]
  Ki: 100 nM
Glutamate receptor 1 [3]
  Ki: 280 nM

## NCCCNCCCCCCCCNC(=O)C(Cc1ccc(O)cc1)NC(=O)c1cccnc1 (configuration not stated)
[1]
  Ratio: 2.4
Glutamate receptor 1 [2]
  Ki: 88 nM
Glutamate receptor 1 [3]
  Ki: 210 nM

## CCCC(=O)NC(Cc1ccc(O)cc1)C(=O)NCCCCCCCCCNCCN (configuration not stated)
Glutamate receptor 1 [2]
  Ki: 410 nM
Glutamate receptor 1 [3]
  Ki: 6200 nM
[4]
  Ki: > 10000 nM
[5]
  Ki: 2100 nM

## NCCCNCCCCCCCCNC(=O)C(Cc1ccc(O)cc1)NC(=O)Cc1ccccc1 (configuration not stated)
[1]
  Ratio: 2.3
Glutamate receptor 1 [2]
  Ki: 110 nM
Glutamate receptor 1 [3]
  Ki: 250 nM

## CCCC(=O)NC(Cc1ccc(O)cc1)C(=O)NCCCCCCCCNCCCN (configuration not stated)
Glutamate receptor 1 [2]
  Ki: 65 nM
Glutamate receptor 1 [3]
  Ki: 8000 nM
[4]
  Ki: > 10000 nM
[5]
  Ki: 250 nM

## CCCC(=O)NC(Cc1ccc(O)cc1)C(=O)NCCCCCNCCCCCCN (configuration not stated)
[1]
  Ratio: 86
Glutamate receptor 1 [2]
  Ki: 3.3 nM
Glutamate receptor 1 [3]
  Ki: 287 nM
[4]
  Ki: 5200 nM
[5]
  Ki: 2200 nM

## NCCCNCCCCCCCCNC(=O)C(Cc1ccc(O)cc1)NC(=O)c1ccccc1 (configuration not stated)
[1]
  Ratio: 1.9
Glutamate receptor 1 [2]
  Ki: 130 nM
Glutamate receptor 1 [3]
  Ki: 250 nM
